# Assays:
# Escherichia coli = test: Antibacterial activity against Escherichia coli ATCC 25922 after 24 hrs; format: functional
# Summary of the method: (§1)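 Broth microdilution in MHB. Overnight cultures at 37 °C with shaking, diluted 40-fold and grown 2−3 h to mid-log, then added at final 5 × 10^5 CFU/mL. Compounds in 2-fold series, final 0.015−32 μg/mL, in duplicate. Incubated 24 h at 37 °C. MIC read visually as lowest concentration with no visible growth. Vancomycin, daptomycin and colistin as controls.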
# Staphylococcus aureus [1] = test: Antibacterial activity against methicillin-resistant Staphylococcus aureus ATCC 43300 after 24 hrs; format: functional; conditions: ATCC 43300, 24 h
# Summary of the method: (§2)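 Broth microdilution in MHB. Overnight cultures grown at 37 °C with shaking, diluted 40-fold and grown 2−3 h to mid-log, then added at a final 5 × 10^5 CFU/mL. Compounds in 2-fold serial dilution, final 0.015−32 μg/mL, in duplicate. Incubated 24 h at 37 °C. MIC read visually as the lowest concentration with no visible growth. Vancomycin, daptomycin and colistin served as controls.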
# Staphylococcus aureus [2] = test: Antibacterial activity against glycopeptide-intermediate Staphylococcus aureus NRSA-NRS 17 after 24 hrs; format: functional; conditions: NRSA-NRS 17, 24 h; summary of the method: as §1
# Streptococcus pneumoniae = test: Antibacterial activity against multidrug-resistant Streptococcus pneumoniae ATCC 700677 after 24 hrs; format: functional; conditions: ATCC 700677, 24 h; summary of the method: as §2
# HEK293 = test: Cytotoxicity against human HEK293 cells after 24 hrs; format: cell-based; conditions: HEK293, 24 h
# Summary of the method: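 HEK293 cells seeded at 3000/well in DMEM with 10% FBS, attached 24 h at 37 °C, 5% CO2. Compounds from 1.28 mg/mL DMSO stock in 1:3 serial dilutions, final DMSO 1%, 24 h exposure. Resazurin 10 μM added for 2 h; fluorescence ex/em 560/590 nm. Four replicates; viability normalised to 1% DMSO and negative controls. Tamoxifen positive control.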
# Enterococcus faecalis = test: Antibacterial activity against Enterococcus faecalis clinical isolate expressing VanA after 24 hrs; format: functional; summary of the method: as §2
# Staphylococcus aureus [3] = test: Antibacterial activity against methicillin-resistant and glycopeptide-intermediate Staphylococcus aureus NRSA-NRS 1 after 24 hrs; format: functional; conditions: NRSA-NRS 1, 24 h; summary of the method: as §2
# Enterococcus faecium = test: Antibacterial activity against multidrug-resistant Enterococcus faecium ATCC 51559 expressing VanA after 24 hrs; format: functional; conditions: ATCC 51559, 24 h; summary of the method: as §2
Compound,"MIC (Escherichia coli; ATCC 25922, 24 h)",MIC (Staphylococcus aureus [1]),MIC (Staphylococcus aureus [2]),MIC (Streptococcus pneumoniae),IC50 (HEK293),MIC (Enterococcus faecalis),MIC (Staphylococcus aureus [3]),MIC (Enterococcus faecium),MIC (Escherichia coli)
COc1cc(C(=O)/C=C/c2cc(O)ccc2O)c(O)c2c1OC(C)(CCC=C(C)C)C=C2 (stereo not drawn),> 32 µg/mL,32 µg/mL,> 32 µg/mL,32 µg/mL,21 µM,16 µg/mL,32 µg/mL,32 µg/mL,
COc1cc(C(=O)/C=C/c2cccc(O)c2O)c(O)c2c1OC(C)(CCC=C(C)C)C=C2 (stereo not drawn),> 32 µg/mL,32 µg/mL,> 32 µg/mL,32 µg/mL,37 µM,16 µg/mL,32 µg/mL,32 µg/mL,
CCCCCCCCCC(=O)N[C@@H](Cc1c[nH]c2ccccc12)C(=O)N[C@H](CC(N)=O)C(=O)N[C@@H](CC(=O)O)C(=O)N[C@@H]1C(=O)NCC(=O)N[C@@H](CCCN)C(=O)N[C@@H](CC(=O)O)C(=O)N[C@H](C)C(=O)N[C@@H](CC(=O)O)C(=O)NCC(=O)N[C@H](CO)C(=O)N[C@@H]([C@H](C)CC(=O)O)C(=O)N[C@@H](CC(=O)c2ccccc2N)C(=O)O[C@@H]1C,,1.2 µg/mL,8 µg/mL,2 µg/mL,,8 µg/mL,16 µg/mL,16 µg/mL,
COLISTIN,,,,,,,,,0.25 µg/mL
CN[C@H](CC(C)C)C(=O)N[C@H]1C(=O)N[C@@H](CC(N)=O)C(=O)N[C@H]2C(=O)N[C@H]3C(=O)N[C@H](C(=O)N[C@H](C(=O)O)c4cc(O)cc(O)c4-c4cc3ccc4O)[C@H](O)c3ccc(c(Cl)c3)Oc3cc2cc(c3O[C@@H]2O[C@H](CO)[C@@H](O)[C@H](O)[C@H]2O[C@H]2C[C@](C)(N)[C@H](O)[C@H](C)O2)Oc2ccc(cc2Cl)[C@H]1O [VANCOMYCIN],,,8 µg/mL,2 µg/mL,,> 32 µg/mL,8 µg/mL,> 32 µg/mL,

# From ChEMBL document CHEMBL3600305, “Flemingin-Type Prenylated Chalcones from the Sarawak Rainforest Plant Desmodium congestum” (J Nat Prod, 2015)
